Assay: Toxicity liver stage against HepG2, at 10uM
Assay type: cell-based
Parameters: test concentration 10 uM, cell line HepG2-A16-CD81EGFP
Settings: human, HepG2-A16-CD81EGFP cells; read-out: INHIBITION
Procedure, shortened: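 Uninfected HepG2-A16-CD81EGFP cells, 3 × 10^3 per well, 1536-well, plated on prespotted compound at 10 μM final, parasite-free screening media added to match infected plates; puromycin 10 μM positive, DMSO 0.5% negative; run in parallel with 48 h PbLuc assay at 37 °C, 5% CO2; viability by CellTiter-Glo luminescence, normalized to controls.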

Row | SMILES | cytotoxicity at 10 µM [%]
1 | Cc1nc2cc(=O)[nH]n2c(C)c1CC(=O)Nc1cn[nH]c1 | 6.13
2 | O=S(=O)(CCO)Cc1ccc(OC(F)F)cc1 | -2.88
3 | COc1ccc(CNC(=O)N2CCCC(Nc3ccccc3)C2)cn1 (stereo not given) | -4.57
4 | CCn1c(C)cc(C(=O)N2CCC(NC(=O)c3ccc(C)o3)CC2)c1C | -7.45
5 | NC(=O)CN(Cc1ccc(Br)cc1)C(=O)c1ccncc1 | 4.16
6 | Cc1nc(NC2(CN3CCCCC3)CCCCC2)c2cnn(C)c2n1 | 3.94
7 | COc1ccc(NC(=O)c2cnc(N(C)C3CCCCC3)nc2N)cc1 | -3.64
8 | Cc1nnc(NC(=O)NCc2cccnc2N(C)C)s1 | -10.3
9 | COc1ccnc(N2CCN(C(=O)N3CCOCC3)CC2)n1 | -1.64
10 | Cc1ccc2c(n1)N(CCn1cccn1)CCN(C(=O)NC(C)C)C2 | 13.3
11 | COc1c(C)cnc(CN2CCn3c(nnc3C(C)C)C2)c1C | 5.56
12 | Cn1cc(C[C@H]2[C@H](O)CCN2Cc2ccncc2)cn1 | -78.5
13 | O=C(NCCNc1ncccn1)c1cnc(-c2ccccc2)nc1 | 12.1
14 | Cc1ccsc1S(=O)(=O)N1CCc2c(c(C(=O)O)nn2CC2CC2)C1 | -0.714
15 | Cn1ncc(N2CCOC(CCNC(=O)CO)C2)cc1=O (stereo not given) | -8.58
16 | O=C(Nc1ccc(Br)cc1F)c1ccc(N2CCCCC2)nn1 | 1.16
17 | CNc1ncc(CN(C)C(=O)[C@@]23CNC[C@@H]2CN(C(=O)C2CC2)C3)cn1 | 4.67
18 | Cc1cccc(CN2C(=O)C[C@@H]3[C@@H]2CCN3Cc2ccsc2)n1 | -6.63
19 | Cc1cc(C)n(-c2ccc(C(=O)NCC(CO)Cc3ccco3)cc2)n1 (stereo not given) | 3.62
20 | Cn1cc(S(=O)(=O)NC(=O)C2(c3ccccc3)CCC2)cn1 | -6.85
21 | CSCCC(=O)N1CCN(CC(O)C(C)(C)C)CC1 (stereo not given) | -2.06
22 | O=C(COc1ccccc1)NCC1CCN(Cc2ccsc2)CC1 | -4.59

Row | SMILES | cytotoxicity at 10 µM [%]
23 | CCN1CCn2c(C)cnc2C12CCN(C(=O)Cc1ccccc1)CC2 | 4.59
24 | Cc1nc2c(c(C)c1CC(=O)NC(C)c1ccccc1)c(=O)[nH]n2C (stereo not given) | -3.44
25 | CC(C)CN1C(=O)CO[C@@H]2CNC[C@H]21 | -110
26 | N#Cc1cccc(C(=O)N2CCc3ncc(Cn4cccn4)n3CC2)c1 | 5.84
27 | CC(=O)N1N=C(COc2ccc3c(c2)OCO3)OC1c1ccc(C)cc1 (stereo not given) | 1.22
28 | O=C1[C@@H]2CCN(CC3CC3)C[C@@H]2OCCN1c1cccnc1 | 8.1
29 | Cc1cc(NC(=O)N2CCOCC2)nn1-c1cccc(Cl)c1 | -1.57
30 | N#Cc1ccc(N2CCCN(CC(=O)N3CCC3)CC2)cc1 | -8.38
31 | O=S1(=O)NC(C2CCN(Cc3ccncc3)CC2)Nc2ccccc21 (stereo not given) | -19.3
32 | CC(C)n1cnnc1CNC(=O)CCCOc1ccccc1F | -4.56
33 | Cc1nc(CCNC(=O)NCC(c2ccco2)N(C)C)cs1 (stereo not given) | 7.26
34 | COCc1cc(CNc2cnn(CC(F)F)c2)ccc1OC | -7.58
35 | Fc1cccc(Cl)c1CNCCOc1ccccn1 | -11.4
36 | COc1ccc(CN2CCC(O)(CN3CCCCC3)C2)c(C)c1 (stereo not given) | 7.5
37 | CCNC(=O)NC1CCN(c2ccc(S(=O)(=O)CC)cc2)CC1 | 7.89
38 | c1cnc(N2C[C@H](OCC3CCOCC3)[C@H]3COC[C@H]32)nc1 | -1.92
39 | O=C(c1cocn1)N1C[C@H]2CCC[C@@]2(COCc2cccnc2)C1 | 7.35
40 | O=S(=O)(c1cccs1)N1CCCn2nnc(CN3CCCCC3)c2C1 | -17.5
41 | NC(=O)C1CCN(C(=O)c2cc(-n3cnnn3)ccc2Cl)CC1 | 12.4
42 | Cc1c(C(=O)NCCC(=O)N2CCCC2)cccc1-c1ccccn1 | 1.39
43 | Cc1nn(C)cc1CN1CCc2nc(-c3cccnc3)nc(O)c2C1 | 22.5
44 | CCN(C(C)=O)C1CCN(c2nccc(CCC(F)(F)F)n2)C1 (stereo not given) | -4.39

Row | SMILES | cytotoxicity at 10 µM [%]
45 | Cn1ncc2c1C(COCC1CC1)CN(C(=O)c1cscn1)C2 (stereo not given) | -76
46 | CN(C)C(=O)CN1C[C@@H]2OCCN(c3ncc(F)cn3)[C@@H]2C1 | -0.756
47 | CCC[C@H]1CN(c2nc(CO)cs2)C[C@@H]1NC(=O)C1(COC)CC1 | -2.87
48 | COC(=O)C1CN(Cc2cc(F)ccc2Br)CCO1 (stereo not given) | -5.51
49 | Cc1nccn1CC1CCCN(C(=O)c2cnn(C)c2)C1 (stereo not given) | -6.44
50 | CCC(=O)NCC(=O)NCC(C)(C)c1cccc(Br)c1 | -2.32
51 | Cc1cc(OCc2ccc(C(=O)O)s2)ccc1Cl | 12.2
52 | Cc1cccc(CC(=O)Nc2cnn(C3CCOC3)c2)c1 (stereo not given) | -0.813
53 | C/C=C(\C)CN1C[C@H](NC(=O)CN2CCCC2=O)[C@@H](c2ccc(C)o2)C1 | 10.8
54 | CS(=O)(=O)N1CCN2C(=O)N(C3CCCCC3)C[C@H]2C1 | 7.77
55 | CCN(CC1CCOC1)C(=O)c1ccn(-c2cc(C)ccc2OC)n1 (stereo not given) | 6.16
56 | c1ccc(COc2cccc(CNC3CCc4ncnn4C3)c2)cc1 (stereo not given) | -13.7
57 | COC(=O)CC(NC(=O)c1ccccc1OC)c1cccs1 (stereo not given) | 0.35
58 | O=C(c1cccnc1)N1C[C@H]2CC[C@@H](C1)N(Cc1ccc(F)cc1Cl)C2 | 1.17
59 | COCCN1CCCC2(CCN(Cc3noc(C4CCCC4)n3)C2)C1=O (stereo not given) | 3.96
60 | CCCN(CC(=O)N1CCNCC1)C(=O)c1cccc(Cl)c1 | 10.7
61 | COC(=O)CN1CCSC(c2ccccc2)C1 (stereo not given) | 17.8
62 | CC1CN(c2ncnc3c2cnn3C)CCN1c1nccs1 (stereo not given) | 7.04
63 | COc1c(Br)c(C(=O)NC2CCCC2)nn1C | 6.44
64 | CC1c2ncc(CNC(=O)C3CC3)n2CCN1Cc1ccsc1 (stereo not given) | 1.06
65 | COCC(=O)N1CCC(C(=O)Nc2ccc(S(N)(=O)=O)cc2)CC1 | -1.47
66 | CCOc1ncccc1NC(=O)N1CCCN(C(=O)OC)CC1 | -9.86

Row | SMILES | cytotoxicity at 10 µM [%]
67 | COc1cccc(C(=O)N2CCc3c(nc(N)[nH]c3=O)C2)c1OC | -9.91
68 | CC(CN1CCOCC1)NCC1CCN(c2cnn(C)c(=O)c2)CC1 (stereo not given) | -9.93
69 | Cc1nc(C)n(CC2CCCN2CC(=O)NCCc2ccccc2)n1 (stereo not given) | -16.5
70 | CCN(C(=O)C1CCC1)C(c1cccnc1)c1ccc2c(c1)CCO2 (stereo not given) | -7.88
71 | COc1cc(NC2CCS(=O)(=O)C2)ncn1 (stereo not given) | 7.53
72 | O=C(NCCCn1cccn1)C1(c2ccc(F)cc2)CC1 | -6.13
73 | Cc1cc(Oc2ccc(NC(=O)C3CC3)cc2)cc(C2CCNCC2)n1 | -6.18
74 | O=C(c1ccon1)N1CCc2ncnc(NCc3cccnc3)c2CC1 | -1.9
75 | Nc1ncncc1-c1noc([C@@H]2CCCN2Cc2cccnc2)n1 | -7.29
76 | Cc1cc(CS(=O)(=O)NC2CCCCC2)on1 | 2.92
77 | CS(=O)(=O)NC1CCCN(C(=O)NCc2cc[nH]n2)C1 (stereo not given) | 4.14
78 | CCc1nc(Cn2c(=O)c3c(C(F)(F)F)cc(C)nc3n2C)no1 | 2.58
79 | Cc1ccc(NC(=O)Nc2cnc(N3CCN(C)CC3)nc2)c(Cl)c1 | 6.07
80 | c1ccc2c(c1)nc1n2[C@@H](CNCc2nccs2)COC1 | -1.4
81 | COCCN1CCN(c2ccc(C)nn2)Cc2ccc(C)nc21 | -104
82 | CC(=O)N1CCC2(C1)c1ccccc1S(=O)(=O)N2Cc1ccccc1 (stereo not given) | -127
83 | CCNC(=O)NC(=O)CN1CCOC(c2ccccc2Cl)C1 (stereo not given) | 6.58
84 | CCNC(=O)NC(c1ccc(C)cc1)c1cccc(S(C)(=O)=O)c1 (stereo not given) | -5.82
85 | O=C(CCC(=O)N1CCOCC1)NCc1cccnc1-n1cccn1 | -3.65
86 | c1cc(CN2CCc3c(nnn3CC3CC3)C2COCC2CC2)co1 (stereo not given) | 2.02
87 | COCCC(Cc1cccc(Br)c1)C(=O)O (stereo not given) | 9.21
88 | Cc1cccc(NC(=O)N2CCN(Cc3nnc(C(C)C)o3)CC2)c1 | -1.02

Row | SMILES | cytotoxicity at 10 µM [%]
89 | CN(C)C(=O)N1CCN(CCCOc2ccccc2)[C@H]2CS(=O)(=O)C[C@H]21 | 0.666
90 | COc1ccc(N2CCC(N3CCOC(C(F)(F)F)C3)CC2)cc1 (stereo not given) | -20.5
91 | COCCNC(=O)CCn1ncc2c(Cl)cccc21 | 10.5
92 | Cc1nc2c(c(C)c1CC(=O)NCc1cccs1)c(=O)[nH]n2C | -34.2
93 | CN(Cc1ccc2c(c1)OCCO2)C(=O)Cn1ccccc1=O | 1.2
94 | Cc1nc2ccc(C(=O)N3CC[C@H](O)[C@@H](N4CCOCC4)CC3)cc2[nH]1 | -8.32
95 | CC(=O)Nc1cccc(Cn2nc(C)nc2C)c1 | -3.19
96 | CC(C)(C)n1ncc2c1NC(=O)CC2c1ccc(OCC(N)=O)cc1 (stereo not given) | 20.6
97 | O=C1C[C@H]2[C@@H](CCN2C(=O)c2cscn2)N1Cc1cccnc1 | -0.184
98 | Cc1ccc(N2N=C(C(=O)N(C)Cc3ccco3)NCC2=O)cc1 | 6.27
99 | Nc1nccc(N2C[C@@H](CN3CCCCC3)[C@@H](CO)C2)n1 | -2.16
100 | COCCN1C(=O)C[C@H]2[C@H]1CCN2Cc1ccccc1 | -71.5
101 | CNC(=O)COc1ccc(CNc2c(Cl)cccc2C#N)cc1 | -55.9
102 | O=C(NCCC(=O)N1CCCc2ccccc21)c1c(O)cc(F)cc1F | 1.35
103 | CN1C(=O)CN(C(=O)c2ccc(=O)n(C)c2)c2ccccc21 | -6.67
104 | Cc1n[nH]c(C)c1NC(=O)CN1CCn2c(nnc2C(C)C)C1 | -1.03
105 | COc1cccc2c1ccn2CCNC(=O)CCNc1ncccn1 | -6.27
106 | N#Cc1ccccc1CN1CCCC(c2nccn2CC2CCC2)C1 (stereo not given) | -5.06
107 | CSC1=Nc2c(cnn2-c2ccc(Cl)cc2)C2=NCCCN12 | 7.41
108 | CCOC(=O)CC(c1cccc(OC)c1OC)c1c(C)[nH][nH]c1=O (stereo not given) | 0.0535
109 | Cc1ncsc1C(=O)N(C)CCc1ccncc1 | -3.81
110 | CCn1ccc(NC(=O)CCn2nc(C)c3ccccc32)n1 | 4.51

— ChEMBL document CHEMBL4513216, “Probing the Open Global Health Chemical Diversity Library for Multistage-Active Starting Points for Next-Generation Antimalarials” (ACS Infect Dis, 2020)
